Source: PubChem (several laboratories)
m-calpain inh: inhibitors of pig calpain II; purified calpain II, fluorogenic peptide substrate, 30 min; inhibition, % at 16 µM; AID 1236; 0.37% of 220,000 active;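 active = inhibition above about 50%, limit read from the data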
Furin inhibitor: human furin inhibition. inhibition, % at 20 µM or 30 µM. purified furin, fluorogenic substrate cleavage. 0.061% of 220,000 active; in the data active = inhibition above about 25%
KLK5 inh: kallikrein 5 (human) inhibition; Q9Y337; recombinant hK5, fluorogenic AMC substrate cleavage; inhibition, % at 5 µM; 0.59% of 210,000 active;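 active = inhibition of 40% or more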
FXIa inh: factor XIa (human) inhibition; P03951; purified FXIa, Boc-Glu-Ala-Arg-AMC fluorogenic substrate; inhibition, % at 5 µM; 0.14% of 220,000 active;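 active = inhibition of at least 40%; inactive = inhibition below 40%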;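 also: fluorescence of freed AMC excited at 355 nm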
FXIIa inh 1536: blocks human coagulation factor XIIa protease activity; P00748; purified FXIIa, Boc-QGR-AMC fluorogenic substrate, 2 h; inhibition, % at 5 µM; 0.3% of 220,000 active; AID 800; in the data active = inhibition above about 40%
Target sequence (P00748 20-372 limits assumed): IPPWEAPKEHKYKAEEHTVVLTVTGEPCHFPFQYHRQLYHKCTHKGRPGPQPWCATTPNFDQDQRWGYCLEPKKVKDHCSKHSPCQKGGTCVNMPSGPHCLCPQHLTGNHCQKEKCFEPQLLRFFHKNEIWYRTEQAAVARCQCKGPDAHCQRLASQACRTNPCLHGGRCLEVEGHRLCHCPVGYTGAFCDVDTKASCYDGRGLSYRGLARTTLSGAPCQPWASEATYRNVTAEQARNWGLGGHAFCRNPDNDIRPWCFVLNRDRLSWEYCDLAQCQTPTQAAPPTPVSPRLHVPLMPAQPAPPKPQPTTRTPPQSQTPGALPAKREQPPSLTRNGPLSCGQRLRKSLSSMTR
Target sequence (P00748 373-615 limits assumed): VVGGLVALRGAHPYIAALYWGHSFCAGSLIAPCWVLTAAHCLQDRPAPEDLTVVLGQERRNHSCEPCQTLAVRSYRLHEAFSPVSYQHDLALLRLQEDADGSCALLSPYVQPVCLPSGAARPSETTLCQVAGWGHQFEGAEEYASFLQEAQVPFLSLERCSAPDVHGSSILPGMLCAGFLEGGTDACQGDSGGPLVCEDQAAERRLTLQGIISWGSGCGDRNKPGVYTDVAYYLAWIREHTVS
thrombin 1536: thrombin (human) inhibition. P00734. inhibition, % at 5 µM. alpha-thrombin, Boc-VPR-AMC fluorogenic substrate cleavage. 0.26% of 220,000 active;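 active = inhibition at or above 40%; inactive = inhibition below 40%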
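System: Human alpha-thrombin protein | Medium: pH 7.5 Tris (50 mM) with NaCl 150 mM, Tween 20 0.05% | Times: Enzyme reaction carried out at room temperature | Detection: AMC fluorescence, 355/460 nm | Evaluation: Percent inhibition scaled between no-compound controls and no-enzyme blanks | Benchmarks: Enzyme without compound as high, wells lacking enzyme as low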
Numbers stand for hits; n = inactive; x = no result shown. Hits are enriched below; roughly 1.4% of the tested compounds scored in any of these assays.

SMILES | m-calpain inh | Furin inhibitor | KLK5 inh | FXIa inh | FXIIa inh 1536 | thrombin 1536
CCCc1nc2ccccc2c(C(=O)OCC(=O)N2CCc3ccccc32)c1CC | n | n | 58 | n | n | n
OC(COc1ccc2c(c1)OCO2)CN1CCCCC1 (centres undefined) | n | n | n | n | n | n
CCOC(=O)c1sc(NS(=O)(=O)c2cc(C)ccc2C)nc1C | n | n | 40.5 | n | n | n
COc1ccc(S(=O)(=O)NC(C)C(=O)Nc2cccc(C(C)=O)c2)cc1 (centres undefined) | n | n | n | n | n | 47
Cc1occc1C(=O)Nc1cccc(C(=O)O)c1 | n | n | n | n | n | n
Cc1ccc(-n2c(SCC(=O)Nc3ccc4c5c(cccc35)CC4)nc(O)c(C)c2=O)cc1 | n | n | n | n | n | n
Cc1cc(C)nc(/N=C2\NC(=O)CC(C(=O)O)N2c2ccc(C)c(C)c2)n1 (centres undefined) | n | n | n | n | n | n
Cc1ccc(C(=O)NNC(=S)NC(=O)COc2ccccc2)cc1 | n | n | n | 41.4 | n | n
CC1CCN(S(=O)(=O)c2ccc(NC(=O)CSc3nnnn3C)cc2)CC1 | 59 | n | n | n | n | n
O=C1CC(Nc2ccccc2)C(=O)N1c1ccc(N2CCOCC2)cc1 (centres undefined) | n | n | 45 | n | n | n
O=[N+]([O-])c1ccc(/C=N/N2CCN(c3ccncc3S(=O)(=O)N3CCCCC3)CC2)cc1 | n | n | n | n | n | n
Cc1ccc(-n2ncc3c(NNC(=O)c4ccco4)ncnc32)c(C)c1 | n | n | n | n | n | n
CC1=C(C(=O)OCC(C)C)C23C(=O)c4ccccc4C2(O1)OC(N)=C3C#N (centres undefined) | 59 | n | n | n | n | n
Cc1cc(C)n(CC2CC(=O)N(c3ccc(Cl)c(Cl)c3)C2=O)n1 (centres undefined) | n | n | 54 | n | n | n
CCOC(=O)CSc1nc(C(C)C)nc2sc(C)c(C)c12 | 54 | n | n | n | n | n
O=C(c1ccc(F)cc1)n1c(NCc2ccccc2)n[nH]c1=S | n | n | n | n | n | n
CCOC(=O)c1cccc(NC(=O)CSc2nnc(-c3ccoc3C)n2CCOC)c1 | n | n | n | n | 47.6 | n
Cn1c(=O)[nH]c(=O)c2[nH]c(N(Cc3ccccc3)Cc3ccccc3)nc21 | 64.5 | n | n | n | n | n
NC(=O)C[n+]1cccc(CNC(=O)c2ccc(OC(F)F)cc2)c1 | n | n | n | n | n | n
COC(=O)C1=C(C)Nc2ncnn2C1c1ccc(C)o1 (centres undefined) | n | n | n | n | n | n
Cc1ccc(SCCNS(=O)(=O)c2ccc(F)cc2)cc1 | n | n | n | n | n | n
C/C(=N/NC(=O)c1cc(-c2cccc([N+](=O)[O-])c2)n[nH]1)c1ccc(Cl)cc1 | 68.2 | n | n | n | n | n
CN(C)S(=O)(=O)N1CCc2ccccc2C1 | n | n | n | n | n | n
CCSc1nc2cc(OC)c(OC)cc2c(=O)n1CC | n | n | 66 | n | n | n
CC(=O)NCCNc1ccc([N+](=O)[O-])cn1 | n | n | n | n | n | n
SMILES | m-calpain inh | Furin inhibitor | KLK5 inh | FXIa inh | FXIIa inh 1536 | thrombin 1536
O=C1c2ccccc2C(=O)N1CCCCCc1nc(-c2ccccc2)no1 | 64 | n | n | n | n | n
CCc1nnc(NC(=O)Cc2ccc(OC)c(OC)c2)s1 | n | n | n | n | n | n
COc1cc(C(=O)NCC(C)C)c([N+](=O)[O-])cc1OC | n | n | n | n | n | n
CC(=O)Nc1ccc(S(=O)(=O)N2CCNC(=O)CC2)cc1 | n | n | n | n | n | n
Cc1ccc(OCC(O)Cn2nc(C)cc2C)cc1 (centres undefined) | n | n | n | n | n | n
N=C1C=CC=C2C1=NC1(CCCCC1)N2O | n | n | 98 | n | n | 104
Cc1sc(NC(=O)CSc2nnnn2C2CCCC2)c(C#N)c1C | n | n | n | n | 44.0 | n
O=C(CC12CC3CC(CC(Br)(C3)C1)C2)OCCN1CCCCC1 | n | n | n | n | n | n
CCOC(=O)c1cc(-c2ccc(C)cc2)n(CCC(=O)NCCN(C)C)c1C | n | n | n | n | n | n
CCCC(C)NC(=O)Cc1ccccc1 (centres undefined) | n | n | n | n | 45 | n
Cc1ccc2c(c1)nnn2C1CCN(S(=O)(=O)c2ccc(C(=O)N(C)C)cc2)CC1 | n | n | n | n | n | n
Cc1cccc(C(=O)NNC2=CC(=O)CC(C)(C)C2)c1O | n | n | n | n | n | n
O=C(c1cc([N+](=O)[O-])ccc1N1CCOCC1)N1CCCCC1 | 81.9 | n | n | n | n | n
Cc1ccc(C(=O)NCCNc2ccc(Cl)cc2[N+](=O)[O-])o1 | n | n | n | n | 59.9 | n
COc1ccc(N(C(=O)c2ccco2)S(=O)(=O)c2cccc([N+](=O)[O-])c2)cc1 | n | n | n | n | n | 58
CC1Cc2nc(SCC(=O)NCc3ccccc3)n(Cc3ccccc3)c(=O)c2S1 (centres undefined) | n | n | n | n | n | n
COCCn1c(SCC(=O)Nc2sc(C)c(C)c2C#N)nnc1-c1ccc(OC)cc1 | n | n | 128.1 | n | n | n
Cc1ccc(Cn2c(SC3CCOC3=O)nc3ccccc3c2=O)cc1 (centres undefined) | n | n | n | n | n | n
O=C(c1ccc([N+](=O)[O-])cc1)n1nc(-c2ccccc2)nc1NCc1ccc(F)cc1 | n | n | n | n | n | 52
Cc1cc(-c2nnco2)c(C)n1-c1ccc(F)cc1 | n | n | n | n | n | n
COc1cc(/C=N/n2cnnc2)ccc1OC(=O)c1ccncc1 | n | n | n | n | n | n
COc1ccc(-n2c(O)c(C=Nc3ccccc3)c3ccccc3c2=O)cc1 | n | n | n | n | n | 40.2
O=[N+]([O-])c1ccc(NC(=S)NCCc2ccc(Cl)cc2)cc1 | 67.7 | n | n | n | n | n
Cc1cc2c(NC(=O)Nc3ccccc3)cccc2nn1 | n | n | 57 | n | n | n
CCOc1ccc(N=C2NN=C(c3cc(C)n(CC4CCCO4)c3C)CS2)cc1 (centres undefined) | n | n | 45 | n | n | n
SMILES | m-calpain inh | Furin inhibitor | KLK5 inh | FXIa inh | FXIIa inh 1536 | thrombin 1536
OC1(c2ccc(F)cc2)CCN(Cc2nnnn2Cc2cccs2)CC1 | n | n | n | n | n | 60.5
CC(C)c1csc(CN2CCCC(CCC(=O)NCc3ccccc3F)C2)n1 (centres undefined) | n | n | n | 50 | n | n
COc1cc(C(=O)Nc2ccccc2C2COC(=O)C2=N)cc(OC)c1OC (centres undefined) | n | n | n | n | n | n
CCCCOc1ccc(C2CC(=O)N(C)C2=O)cc1 (centres undefined) | n | n | n | n | n | n
COc1ccc(C2=NCCn3cccc32)c(OC)c1 | n | n | 41 | n | n | n
COc1ccc(-n2ncc3c(NCc4ccccn4)ncnc32)cc1 | n | n | n | n | 44 | n
